The values that follow come from ChEMBL document CHEMBL1140300, “Synthesis and pharmacological characterization of exo-2-(2'-chloro-5-pyridinyl)-7-(endo and exo)-aminobicyclo[2.2.1]heptanes as novel epibatidine analogues” (J Med Chem, 2005).

Structures are written as SMILES. Where only a bound is given, the exact number is not on record here.

Experiment [1] has as its target Neuronal acetylcholine receptor subunit alpha-7 (Homo sapiens, UniProt P36544). Put plainly: Displacement of [125]iodoMLA from alpha-7 nAChR.
Experiment [2] deals with Neuronal acetylcholine receptor; alpha4/beta2 (Rattus norvegicus, UniProt P09483+P12390). Put plainly: Displacement of [3H]epibatidine from alpha4beta2 nAChR in rat cerebral cortex. In kind it is tissue-based.
Chain of Neuronal acetylcholine receptor; alpha4/beta2 (P09483 whole entry): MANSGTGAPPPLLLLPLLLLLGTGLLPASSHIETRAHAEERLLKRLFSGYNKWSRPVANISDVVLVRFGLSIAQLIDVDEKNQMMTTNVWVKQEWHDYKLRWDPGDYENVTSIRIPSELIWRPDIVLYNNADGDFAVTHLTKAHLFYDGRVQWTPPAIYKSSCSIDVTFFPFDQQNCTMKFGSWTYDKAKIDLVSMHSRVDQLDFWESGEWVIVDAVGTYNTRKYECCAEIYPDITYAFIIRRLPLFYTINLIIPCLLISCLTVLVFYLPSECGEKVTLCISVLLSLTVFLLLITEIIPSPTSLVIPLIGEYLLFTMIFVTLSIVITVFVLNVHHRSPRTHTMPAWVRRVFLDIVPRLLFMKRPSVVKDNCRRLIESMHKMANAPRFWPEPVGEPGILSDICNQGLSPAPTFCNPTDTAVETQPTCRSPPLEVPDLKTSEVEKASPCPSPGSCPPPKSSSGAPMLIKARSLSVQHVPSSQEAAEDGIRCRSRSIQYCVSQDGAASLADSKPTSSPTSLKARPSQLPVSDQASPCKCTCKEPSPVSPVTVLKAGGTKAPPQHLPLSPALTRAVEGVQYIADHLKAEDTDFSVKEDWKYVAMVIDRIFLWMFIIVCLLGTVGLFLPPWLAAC
Chain of Neuronal acetylcholine receptor; alpha4/beta2 (P12390 whole entry): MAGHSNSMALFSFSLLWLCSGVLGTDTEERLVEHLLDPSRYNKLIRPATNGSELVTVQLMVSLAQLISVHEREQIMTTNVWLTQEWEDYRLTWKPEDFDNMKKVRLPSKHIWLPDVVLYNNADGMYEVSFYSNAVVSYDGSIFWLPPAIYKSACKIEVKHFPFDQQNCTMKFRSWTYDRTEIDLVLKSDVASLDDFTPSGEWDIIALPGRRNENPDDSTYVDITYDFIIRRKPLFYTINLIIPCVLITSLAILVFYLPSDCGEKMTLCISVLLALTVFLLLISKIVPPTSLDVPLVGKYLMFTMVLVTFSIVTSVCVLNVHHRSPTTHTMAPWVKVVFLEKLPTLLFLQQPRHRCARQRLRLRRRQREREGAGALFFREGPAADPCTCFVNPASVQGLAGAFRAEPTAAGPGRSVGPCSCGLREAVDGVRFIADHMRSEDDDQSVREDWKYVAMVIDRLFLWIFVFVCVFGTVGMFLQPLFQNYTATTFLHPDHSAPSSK
In experiment [3] the test system is Mus musculus. Put plainly: Activity in sc dosed mouse by hypothermia test. The experiment is classed as functional. In short, it runs like this:
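Rectal temperature in mice via thermistor probe inserted 24 mm, read just before and at several times after sc injection of saline or test compound. Change from pretreatment value per mouse. Ambient 21–24 °C. ED50 with 95% confidence limits by unweighted least-squares linear regression.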

Experiment [4] deals with Mus musculus. Put plainly: Antinociceptive activity in sc dosed mouse by tail-flick method. In kind it is functional. In outline: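 Mouse tail-flick (D'Amour–Smith): tail exposed to heat lamp, latency to flick recorded. Control latency (2–4 s) taken per mouse before treatment, test latency after sc dosing. Response as %MPE = [(test – control)/(maximum latency – control) × 100]. ED50 with 95% confidence limits by unweighted least-squares linear regression.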
A general note: Thermal pain tests record how soon the animal reacts.

The test system of experiment [5] is Mus musculus. Put plainly: Antinociceptive activity in sc dosed mouse by hotplate method. The experiment is classed as functional. In short, it runs like this: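 Mouse hot-plate at 55.0 °C, animal in 10 cm glass cylinder. Two control latencies ≥10 min apart (normal 8–12 s). End point is jumping or paw licking. Tested 5 min after sc injection across a dose range. Response as %MPE = [(test – control)/(maximum latency – control) × 100]. ED50 with 95% confidence limits by unweighted least-squares linear regression.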

For experiment [6], the system named is Mus musculus. Put plainly: Effect on locomotor activity in sc dosed mouse. The experiment is classed as functional. In outline: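 Spontaneous activity: mice placed in individual photocell cages (28 × 16.5 cm) 5 min after sc dosing of 0.9% saline or test compound. Beam interruptions (two banks of eight cells) counted over the next 10 min.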

Chain of Neuronal acetylcholine receptor subunit alpha-7 (P36544 whole entry): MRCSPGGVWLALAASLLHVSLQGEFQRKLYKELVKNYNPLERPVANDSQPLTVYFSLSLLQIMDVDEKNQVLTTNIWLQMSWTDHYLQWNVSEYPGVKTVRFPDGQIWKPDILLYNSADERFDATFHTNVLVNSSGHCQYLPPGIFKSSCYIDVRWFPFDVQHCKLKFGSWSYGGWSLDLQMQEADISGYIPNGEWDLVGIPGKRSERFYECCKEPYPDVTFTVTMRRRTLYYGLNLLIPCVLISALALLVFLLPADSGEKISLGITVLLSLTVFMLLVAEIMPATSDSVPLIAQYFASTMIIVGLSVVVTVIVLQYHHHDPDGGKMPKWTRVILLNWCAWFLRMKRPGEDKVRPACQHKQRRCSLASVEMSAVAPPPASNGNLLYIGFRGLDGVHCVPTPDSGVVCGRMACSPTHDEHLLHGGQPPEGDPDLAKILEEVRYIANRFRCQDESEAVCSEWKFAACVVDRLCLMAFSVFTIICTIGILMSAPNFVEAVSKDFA

In general, Ki refers to the equilibrium dissociation constant of an inhibitor or competing ligand from its target. Read a high Ki as lower affinity. Consider `Clc1ccc([C@H]2CC3CCC2[C@@H]3NCc2ccccc2)cn1` (relative stereo), for which the Ki in experiment [1] was > 200 nM; in experiment [2] it was > 1000 nM.

For orientation: ED50 means the dose that gives a 50% effect, or the effect in half of the subjects. A lower ED50 goes with greater potency. Consider `Cl.Cl.Cl.N[C@H]1C2CCC1[C@@H](c1ccc(Cl)nc1)C2` (relative stereo), for which the Ki was > 700 nM in experiment [1] and 8.2 nM in experiment [2]. For the same compound, the ED50 stood at 3.4 mg/kg in the experiment on Mus musculus [3], 4.5 mg/kg in the experiment on Mus musculus [4] and 2.9 mg/kg with Mus musculus [5].

`Clc1ccc([C@H]2CC3CCC2[C@H]3NCc2ccccc2)cn1` (relative stereo): the results for the Ki in experiment [1] and in experiment [2] were > 700 nM and > 1000 nM, respectively.

On to `Cl.N[C@@H]1C2CCC1[C@@H](c1ccc(Cl)nc1)C2` (relative stereo), for which the inhibition constant Ki is > 700 nM in experiment [1] and 10.9 nM in experiment [2]. For the same compound, the ED50 is 2.3 mg/kg in the experiment with Mus musculus [3], 1.1 mg/kg with Mus musculus [6], 4.5 mg/kg in the experiment with Mus musculus [4] and 4.4 mg/kg in the experiment with Mus musculus [5].

In the case of `Cl.Clc1ccc([C@H]2CC3CCC2N3)cn1` (some centres undefined) [EPIBATIDINE HYDROCHLORIDE], the Ki in experiment [1] came to 198 nM. The ED50 is 0.004 mg/kg in the experiment with Mus musculus [3], 0.001 mg/kg with Mus musculus [6], 0.006 mg/kg in the experiment on Mus musculus [4] and 0.004 mg/kg in the experiment with Mus musculus [5].

As to `CN1CCC[C@H]1c1cccnc1.Cl` [NICOTINE HYDROCHLORIDE], the ED50 in the experiment with Mus musculus [3] was determined as 1 mg/kg; with Mus musculus [6] it was 0.5 mg/kg; in the experiment on Mus musculus [4], 1.3 mg/kg; with Mus musculus [5], 0.65 mg/kg.
